Active and inactive are the calls of the source. No cut-off for these calls is given here.
Experiments:
Rattus norvegicus [1] = organism: Rattus norvegicus; experiment: Inhibition of calcium activation was assessed against calcium-induced constriction of potassium-depolarized rat aorta (Negative logarithm of the molar concentration); format: functional, organism-based; settings: read-out: pA2 (converted)
Rattus norvegicus [2] = organism: Rattus norvegicus; experiment: inhibitory effect of compound on contraction induced by high potassium in isolated rat aorta; format: functional
Procedure, shortened: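 Isolated rat aortic strips contracted with high potassium; compound added 30 min before measurement.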

Rattus norvegicus [3] = organism: Rattus norvegicus; experiment: Inhibitory effect of compound on calcium influx by high potassium in isolated rat aorta; format: functional
Procedure, shortened: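 Rat aortic strips; compound present 30 min before and during 45Ca incubation under high potassium. Strips then washed 60 min at 4 °C in La-substituted solution (73.8 mM LaCl3, 5.5 mM glucose, 24 mM Tris), dissolved in toluene at 40 °C, counted by liquid scintillation; expressed as apparent tissue 45Ca content (mmol/kg wet wt).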

Rattus norvegicus [4] = experiment: Preventive effect of compound was measured on methacholine-induced ST elevation in anesthetized rats at 0.3 mg/kg iv dose without test compound; format: functional
Procedure, shortened: (§1)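 Male Sprague-Dawley rats (~500 g), pentobarbital 60 mg/kg ip. Methacholine 8 μg/kg bolus via carotid cannula near aortic valve into coronary ostia, before, at 0.5 min and every 5 min after iv compound (femoral vein; vehicle 5% ethanol in saline). Lead II ECG ST amplitude; mean ± SE, n=5; paired Student's t-test.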

Rattus norvegicus [5] = experiment: Preventive effect of compound was measured on vasopressin-induced ST depression rats at 30 mg/kg po dose after 7 hr of administration; +=Differ from control value; format: functional, organism-based; set-up: dose 30 mg/kg
Procedure, shortened: (§2)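 Male Donryu rats (150-220 g), pentobarbital 60 mg/kg ip. Compound in 0.5% tragacanth given orally; vasopressin 0.2 IU/kg iv via femoral vein cannula. Lead II ECG ST depression measured every 30 s for 5 min after vasopressin. 10-20 experiments; + means p < 0.05 vs control, - not significant.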

Rattus norvegicus [6] = experiment: Preventive effect of compound was measured on methacholine-induced ST elevation in anesthetized rats at 0.3 mg/kg iv dose with test compound (0-90 min); format: functional; procedure, shortened: as §1
Rattus norvegicus [7] = experiment: Preventive effect of compound was measured on vasopressin-induced ST depression rats at 10 mg/kg po dose after 3h of administration; +=Differ from control value; format: functional, organism-based; set-up: dose 10 mg/kg; procedure, shortened: as §2
Rattus norvegicus [8] = experiment: Preventive effect of compound was measured on vasopressin-induced ST depression rats at 3 mg/kg po dose after 1 hr of administration; +=Differ from control value; format: functional, organism-based; set-up: dose 3 mg/kg; procedure, shortened: as §2
Rattus norvegicus [9] = experiment: Preventive effect of compound was measured on vasopressin-induced ST depression rats at 10 mg/kg po dose after 2 hr of administration; +=Differ from control value; format: functional, organism-based; set-up: dose 10 mg/kg; procedure, shortened: as §2
Rattus norvegicus [10] = experiment: Preventive effect of compound was measured on methacholine-induced ST elevation in anesthetized rats at 1 mg/kg iv dose without test compound; format: functional; procedure, shortened: as §1
Rattus norvegicus [11] = experiment: Preventive effect of compound was measured on methacholine-induced ST elevation in anesthetized rats at 0.1 mg/kg iv dose without test compound; format: functional; procedure, shortened: as §1
Rattus norvegicus [12] = experiment: Preventive effect of compound was measured on vasopressin-induced ST depression rats at 30 mg/kg po dose after 1 hr of administration; +=Differ from control value; format: functional, organism-based; set-up: dose 30 mg/kg; procedure, shortened: as §2
Rattus norvegicus [13] = experiment: Preventive effect of compound was measured on methacholine-induced ST elevation in anesthetized rats at 1 mg/kg iv dose with test compound (0-90 min); format: functional; procedure, shortened: as §1
Rattus norvegicus [14] = experiment: Preventive effect of compound was measured on vasopressin-induced ST depression rats at 10 mg/kg po dose after 1 hr of administration; +=Differ from control value; format: functional, organism-based; set-up: dose 10 mg/kg; procedure, shortened: as §2
Rattus norvegicus [15] = experiment: Preventive effect of compound was measured on vasopressin-induced ST depression rats at 10 mg/kg po dose after 3h of administration; -=No significance; format: functional, organism-based; set-up: dose 10 mg/kg; procedure, shortened: as §2
Rattus norvegicus [16] = experiment: Preventive effect of compound was measured on vasopressin-induced ST depression rats at 3 mg/kg po dose after 1 hr of administration; -=No significance; format: functional, organism-based; set-up: dose 3 mg/kg; procedure, shortened: as §2
Rattus norvegicus [17] = experiment: Preventive effect of compound was measured on vasopressin-induced ST depression rats at 30 mg/kg po dose after 7 hr of administration; -=No significance; format: functional, organism-based; set-up: dose 30 mg/kg; procedure, shortened: as §2
Rattus norvegicus [18] = experiment: Preventive effect of compound was measured on vasopressin-induced ST depression rats at 30 mg/kg po dose after 3h of administration; +=Differ from control value; format: functional, organism-based; set-up: dose 30 mg/kg; procedure, shortened: as §2
Rattus norvegicus [19] = experiment: Preventive effect of compound was measured on methacholine-induced ST elevation in anesthetized rats at 0.1 mg/kg iv dose with test compound (0-90 min); format: functional; procedure, shortened: as §1
Rattus norvegicus [20] = organism: Rattus norvegicus; experiment: Inhibitory effect of compound on contraction induced by high potassium in isolated rat aorta; format: functional
Procedure, shortened: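 Std-Wistar rat thoracic aorta spiral strips (3–4 mm × ~30 mm) under 1.0 g tension in Krebs-bicarbonate, 95% O2/5% CO2, 37 °C, depolarized; isometric contraction to Ca2+ recorded.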

| Structure (SMILES) | Kb (Rattus norvegicus [1]) [nM] | other results |
| --- | --- | --- |
| COc1ccc(CCN(C)CCCC(C#N)(c2ccc(OC)c(OC)c2)C(C)C)cc1OC (stereo not drawn) | 6.92 | – |
| O=C(CCCN1CCN(C/C=C/c2ccccc2)CC1)NC1c2ccccc2C=Cc2ccccc21 | 30.9 | – |
| O=C(CCCCN1CCN(c2ccc(F)cc2)CC1)NC1c2ccccc2C=Cc2ccccc21 | 4.47 | – |
| O=C(CCCN1CCN(c2ccc(F)cc2)CC1)NC1c2ccccc2CSc2ccccc21.O=C(O)/C=C\C(=O)O (stereo not drawn) [MONATEPIL MALEATE] | 1.95 | IC50 (Rattus norvegicus [2]): 21 nM; IC50 (Rattus norvegicus [3]): 16 nM; Activity (Rattus norvegicus [4]): 0.203 delta mV; Activity (Rattus norvegicus [5]): Differ from control value; Activity (Rattus norvegicus [6]): 0.093 delta mV; Activity (Rattus norvegicus [7]): Differ from control value; Activity (Rattus norvegicus [8]): Differ from control value; Activity (Rattus norvegicus [9]): Differ from control value; Activity (Rattus norvegicus [10]): 0.241 delta mV; Activity (Rattus norvegicus [11]): 0.198 delta mV; Activity (Rattus norvegicus [12]): Differ from control value; Activity (Rattus norvegicus [13]): 0.088 delta mV; Activity (Rattus norvegicus [14]): Differ from control value |
| O=C(CCCN1CCN(Cc2ccccc2)CC1)NC1c2ccccc2C=Cc2ccccc21 | 6.03 | – |
| O=C(CCCN1CCN(c2ccc([N+](=O)[O-])cc2)CC1)NC1c2ccccc2CSc2ccccc21 (stereo not drawn) | 7.94 | – |
| O=C(CCCN1CCN(C(=O)c2ccccc2)CC1)NC1c2ccccc2C=Cc2ccccc21 | 20.9 | – |
| O=C(CCCN1CCN(CCCc2ccccc2)CC1)NC1c2ccccc2CSc2ccccc21 (stereo not drawn) | 12.3 | – |
| COc1ccc([C@@H]2Sc3ccccc3N(CCN(C)C)C(=O)[C@@H]2OC(C)=O)cc1 [DILTIAZEM] | – | IC50 (Rattus norvegicus [2]): 203 nM; IC50 (Rattus norvegicus [3]): 352 nM; Activity (Rattus norvegicus [15]): inactive; Activity (Rattus norvegicus [16]): inactive; Activity (Rattus norvegicus [6]): 0.059 delta mV; Activity (Rattus norvegicus [17]): inactive; Activity (Rattus norvegicus [18]): Active; Activity (Rattus norvegicus [9]): Active; Activity (Rattus norvegicus [10]): 0.223 delta mV; Activity (Rattus norvegicus [11]): 0.227 delta mV; Activity (Rattus norvegicus [12]): Active; Activity (Rattus norvegicus [13]): 0.091 delta mV; Activity (Rattus norvegicus [19]): 0.148 delta mV; Activity (Rattus norvegicus [14]): Active |
| O=C(CCCN1CCN(c2ccc(F)cc2)CC1)NC1c2ccccc2Sc2ccccc21 | 10.5 | – |
| O=C(CCCCN1CCN(c2ccc(F)cc2)CC1)NC1c2ccccc2CSc2ccccc21 (stereo not drawn) | 3.47 | – |
| O=C(CCN1CCN(c2ccc(F)cc2)CC1)NC1c2ccccc2CSc2ccccc21 (stereo not drawn) | 2.82 | – |
| O=C(CCCN1CCN(c2ccccc2F)CC1)NC1c2ccccc2C=Cc2ccccc21 | 3.47 | – |
| O=C(CCCN1CCN(c2ccc(Cl)cc2)CC1)NC1c2ccccc2CSc2ccccc21 (stereo not drawn) | 2.82 | – |
| O=C(CCCN1CCN(C/C=C/c2ccccc2)CC1)NC1c2ccccc2CSc2ccccc21 (stereo not drawn) | 7.59 | – |
| O=C(CCCN1CCN(S(=O)(=O)Oc2ccccc2)CC1)NC1c2ccccc2CSc2ccccc21 (stereo not drawn) | 10.5 | – |
| O=C(CCCN1CCN(CCc2ccccc2)CC1)NC1c2ccccc2C=Cc2ccccc21 | 8.91 | – |
| O=C(CCCN1CCN(c2ccc(C(F)(F)F)cc2)CC1)NC1c2ccccc2C=Cc2ccccc21 | 2.09 | – |

| Structure (SMILES) | Kb (Rattus norvegicus [1]) [nM] | other results |
| --- | --- | --- |
| O=C(CCCN1CCN(C(=O)Oc2ccccc2)CC1)NC1c2ccccc2CSc2ccccc21 (stereo not drawn) | 13.2 | – |
| O=C(CCCN1CCN(c2ccc(F)cc2)CC1)NC1c2ccccc2-c2ccccc21 | 69.2 | – |
| O=C(CCN1CCN(c2ccc(F)cc2)CC1)NC1c2ccccc2C=Cc2ccccc21 | 2.75 | – |
| O=C(CCCN1CCN(c2ccccc2)CC1)NC1c2ccccc2C=Cc2ccccc21 | 3.72 | – |
| O=C(CCCN1CCN(CC(=O)c2ccccc2)CC1)NC1c2ccccc2CSc2ccccc21 (stereo not drawn) | 15.5 | – |
| O=C(CCCN1CCN(Cc2ccccc2)CC1)NC1c2ccccc2CSc2ccccc21 (stereo not drawn) | 2.88 | – |
| COc1ccc(N2CCN(CCCC(=O)NC3c4ccccc4CSc4ccccc43)CC2)cc1 (stereo not drawn) | 3.39 | – |
| Cc1ccc(N2CCN(CCCC(=O)NC3c4ccccc4CSc4ccccc43)CC2)cc1 (stereo not drawn) | 3.31 | – |
| O=C(CCCN1CCN(c2ccc(F)cc2)CC1)NC1c2ccccc2COc2ccccc21 (stereo not drawn) | 33.1 | – |
| O=C(CCCN1CCN(C(=O)c2ccccc2)CC1)NC1c2ccccc2CSc2ccccc21 (stereo not drawn) | 36.3 | – |
| O=C(CCCN1CCN(c2ccccc2F)CC1)NC1c2ccccc2CSc2ccccc21 (stereo not drawn) | 3.24 | – |
| O=C(CCCN1CCN(c2ccc(F)cc2)CC1)NC1c2ccccc2C=Cc2ccccc21.O=C(O)/C=C\C(=O)O | 1.05 | Activity (Rattus norvegicus [4]): 0.188 delta mV; Activity (Rattus norvegicus [6]): 0.042 delta mV; Activity (Rattus norvegicus [10]): 0.224 delta mV; Activity (Rattus norvegicus [11]): 0.165 delta mV; Activity (Rattus norvegicus [13]): 0.083 delta mV |
| O=C(CCCN1CCN(c2ccccc2)CC1)NC1c2ccccc2CSc2ccccc21 (stereo not drawn) | 1.74 | – |
| COc1cccc(N2CCN(CCCC(=O)NC3c4ccccc4C=Cc4ccccc43)CC2)c1 | 5.37 | – |
| COC(=O)C1=C(C)NC(C)=C(C(=O)OC)C1c1ccccc1[N+](=O)[O-] [NIFEDIPINE] | – | IC50 (Rattus norvegicus [20]): 2 nM; IC50 (Rattus norvegicus [3]): 4 nM |
| O=C(CCCN1CCN(c2ccc(F)cc2)CC1)NC1c2ccccc2Oc2ccccc21 | 69.2 | – |
| COc1ccc(N2CCN(CCCC(=O)NC3c4ccccc4C=Cc4ccccc43)CC2)cc1OC | 5.01 | – |
| O=C(CCCN1CCN(c2ccc(F)cc2)CC1)NC1c2ccccc2CCc2ccccc21 | 9.33 | – |

— ChEMBL document CHEMBL1125644, “A new class of calcium antagonists. 2. Synthesis and biological activity of 11-[[4-[4-(4-fluorophenyl)-1-piperazinyl]butyryl]amino]-6,11- dihydrodibenzo[b,e]-thiepin maleate and related compounds” (J Med Chem, 1991)
